# Laboratory results from paper PMC2895358 (Journal of Medicinal Chemistry, 2010).
# What was measured:
# [1] = target: T1, cruzain (Trypanosoma cruzi, UniProt P25779); assay: Cruzain inhibition assay; format: biochemical; settings: for time-dependence of cruzain inhibition over incubation: incubation 0 to 240 min, 1 μM of 8, 10 μM of 11, 10 uM of 4, 100 uM of 5
# [2] = target: T1, cruzain; assay: LC/MS stability of compounds in the presence or absence of cruzain; format: physicochemical; settings: for behaviour as cruzain substrate: LC/MS and time-dependence assay
# In short: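 Test compound solutions in 2 mM Bis Tris pH 5.8, with or without 100 nM cruzain, analysed by LC/MS at time points from 30 min to 24 h, with elution monitored at 254 nm, to detect degradation and whether cruzain catalyses it. In a separate run, cruzain activity was followed after incubation with test compound (1 or 10 μM) from 0 to 240 min.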
# [3] = target: T1, cruzain; assay: In vitro activity of compound 11 and representative analogues against cruzain; format: biochemical
# T1 sequence (P25779 123-337 limits assumed): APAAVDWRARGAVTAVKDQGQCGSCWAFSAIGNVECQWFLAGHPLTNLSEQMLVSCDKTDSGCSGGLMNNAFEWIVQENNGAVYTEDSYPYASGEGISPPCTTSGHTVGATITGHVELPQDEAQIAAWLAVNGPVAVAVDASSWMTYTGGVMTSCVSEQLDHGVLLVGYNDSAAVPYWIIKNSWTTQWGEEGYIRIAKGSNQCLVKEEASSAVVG
Ki [1] [nM],behaviour as cruzain substrate [2],SMILES,time-dependence of cruzain inhibition over incubation [1],"stability by LC/MS in the absence of cruzain ([2]; 2 mM Bis Tris pH 5.8, no cruzain, one day)",IC50 [3] [nM]
65,–,O=C(CNC(=O)c1ccccc1)OC(C(=O)Nc1cc(C(F)(F)F)ccc1Cl)c1ccccc1 (stereo not drawn) [Compound 8],clear time-dependent effect,–,–
1600,did not behave as substrates,COc1ccc(Cl)cc1NC(=O)COC(=O)C(CC(C)C)N1C(=O)C2CC=CCC2C1=O (stereo not drawn) [Compound 4],–,–,–
–,did not behave as substrates,CC(C)C(NC(=O)c1ccco1)C(=O)NCC(c1ccco1)N1CCCCC1 (stereo not drawn) [Compound 5],–,–,–

SMILES,Ki [1] [nM],behaviour as cruzain substrate [2],time-dependence of cruzain inhibition over incubation [1],"stability by LC/MS in the absence of cruzain ([2]; 2 mM Bis Tris pH 5.8, no cruzain, one day)",IC50 [3] [nM]
O=C(CNC(=O)c1ccc(Cl)cc1)OC(C(=O)Nc1ccc(Cl)cc1C(F)(F)F)c1ccccc1 (stereo not drawn) [Compound 11],–,identified as a cruzain substrate,clear time-dependent effect,still observed in solution even after one day of incubation,260
